Source: ChEMBL document CHEMBL1141070, “Synthesis and biological activity of flurbiprofen analogues as selective inhibitors of beta-amyloid(1)(-)(42) secretion” (J Med Chem, 2005)

Key:
[1] = target: T1, Prostaglandin G/H synthase 1 (Rattus norvegicus, UniProt Q63921); experiment: Concentration required to inhibit cyclooxygenase-1 in rat blood
T1 sequence (Q63921 whole entry): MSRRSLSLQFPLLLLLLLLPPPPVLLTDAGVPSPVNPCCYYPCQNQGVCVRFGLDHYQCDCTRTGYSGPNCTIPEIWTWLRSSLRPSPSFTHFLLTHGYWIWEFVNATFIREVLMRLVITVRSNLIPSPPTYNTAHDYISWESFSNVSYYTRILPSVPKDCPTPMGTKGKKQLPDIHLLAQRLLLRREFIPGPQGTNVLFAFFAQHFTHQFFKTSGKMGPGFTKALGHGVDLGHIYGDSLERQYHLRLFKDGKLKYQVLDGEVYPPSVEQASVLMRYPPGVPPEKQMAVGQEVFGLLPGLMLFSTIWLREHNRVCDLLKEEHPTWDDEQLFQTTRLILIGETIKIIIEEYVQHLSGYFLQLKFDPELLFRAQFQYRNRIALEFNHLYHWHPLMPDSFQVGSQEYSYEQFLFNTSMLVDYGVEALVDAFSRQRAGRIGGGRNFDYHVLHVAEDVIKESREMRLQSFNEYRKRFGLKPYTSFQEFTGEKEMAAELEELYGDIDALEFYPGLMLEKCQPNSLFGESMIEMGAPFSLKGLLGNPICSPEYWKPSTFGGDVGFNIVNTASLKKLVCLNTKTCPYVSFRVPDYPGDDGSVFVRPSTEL
Method in brief: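 Fresh rat whole blood was preincubated 1 h at 37 °C with compound (100 μM or a concentration series; DMSO 0.3% final). It was then stimulated 30 min with the Ca²⁺ ionophore A23187. Thromboxane B2 in the plasma was measured by radioimmunoassay.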

Cytochrome P450 3A4 = Cytochrome P450 3A4 (Homo sapiens, UniProt P08684); experiment: Interaction with human cytochrome P450 isoform 3A4 expressed in baculovirus-insect cells; format: ADME
Chain of Cytochrome P450 3A4 (P08684 whole entry, canonical isoform): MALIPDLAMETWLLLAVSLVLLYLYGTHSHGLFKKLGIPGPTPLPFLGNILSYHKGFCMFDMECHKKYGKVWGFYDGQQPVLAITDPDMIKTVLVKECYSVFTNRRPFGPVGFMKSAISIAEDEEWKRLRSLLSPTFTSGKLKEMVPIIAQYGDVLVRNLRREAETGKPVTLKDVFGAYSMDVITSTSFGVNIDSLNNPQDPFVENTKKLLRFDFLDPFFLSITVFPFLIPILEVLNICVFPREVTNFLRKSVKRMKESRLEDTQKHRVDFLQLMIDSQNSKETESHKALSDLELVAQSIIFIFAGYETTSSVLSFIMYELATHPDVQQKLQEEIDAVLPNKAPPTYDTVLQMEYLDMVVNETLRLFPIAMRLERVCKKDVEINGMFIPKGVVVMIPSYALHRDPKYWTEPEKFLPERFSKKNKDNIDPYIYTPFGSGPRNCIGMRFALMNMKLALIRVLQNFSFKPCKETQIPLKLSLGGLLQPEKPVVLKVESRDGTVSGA
Method in brief: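 Supersome microsomes from baculovirus-insect cells expressing human CYP1A2, 2C9, 2C19, 2D6 or 3A4 were used with isoform-specific fluorogenic substrates. Compounds were serially diluted with an NADP⁺/glucose-6-phosphate regenerating system in 0.35 M potassium phosphate, pH 7.4. Plates were prewarmed 10 min at 37 °C, reactions stopped with acetonitrile/Tris, and fluorescence read. IC50 was obtained by nonlinear regression.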

Cytochrome P450 2C19 = Cytochrome P450 2C19 (Homo sapiens, UniProt P33261); experiment: Interaction with human cytochrome P450 isoform 2C19 expressed in baculovirus-insect cells; format: ADME
Chain of Cytochrome P450 2C19 (P33261 whole entry, canonical isoform): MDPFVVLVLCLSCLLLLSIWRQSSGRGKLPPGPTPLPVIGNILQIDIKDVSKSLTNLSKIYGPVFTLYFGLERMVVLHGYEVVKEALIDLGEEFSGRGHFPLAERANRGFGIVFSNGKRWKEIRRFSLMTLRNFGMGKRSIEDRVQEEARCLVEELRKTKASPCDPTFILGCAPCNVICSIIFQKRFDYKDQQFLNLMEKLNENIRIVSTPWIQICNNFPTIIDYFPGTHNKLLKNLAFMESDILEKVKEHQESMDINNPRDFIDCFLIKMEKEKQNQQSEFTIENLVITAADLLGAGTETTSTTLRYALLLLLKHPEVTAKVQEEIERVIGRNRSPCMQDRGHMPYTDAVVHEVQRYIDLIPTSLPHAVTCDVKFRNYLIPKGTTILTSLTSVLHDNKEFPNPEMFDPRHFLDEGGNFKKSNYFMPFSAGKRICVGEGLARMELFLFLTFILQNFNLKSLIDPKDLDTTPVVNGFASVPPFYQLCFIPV
Method in brief: (§1)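 Microsomes from baculovirus-insect cells expressing human CYP1A2, 2C9, 2C19, 2D6 or 3A4. Compound serially diluted with an NADPH-regenerating mix (16.3 μM NADP+, 0.83 mM glucose-6-phosphate, 0.83 mM MgCl2, 0.4 U/mL G6PDH). Pre-warmed 10 min at 37 °C, then isoform-specific substrate added in 0.35 M potassium phosphate pH 7.4. Fluorometric read-out; IC50 by nonlinear regression.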

[2] = target: T2, Amyloid-beta precursor protein (Homo sapiens, UniProt P05067); experiment: Inhibitory concentration against beta-amyloid-42 (Abeta42) secretion was evaluated in human neuroglioma cells (H4-APP695NL); format: functional, cell-based
Method in brief: (§2)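 H4-APP695NL human neuroglioma cells (APP695 Swedish K595N/M596L) seeded at 2 × 10^5/well and grown 24 h to confluence. Increasing compound concentrations added overnight; DMSO 1% as vehicle. Supernatant Aβ42 or Aβ40 measured by electrochemiluminescence immunoassay: biotinylated 4G8 plus C-terminus-specific rabbit antibodies, captured on streptavidin beads.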
Target sequence in this assay (P05067 18-770 limits assumed): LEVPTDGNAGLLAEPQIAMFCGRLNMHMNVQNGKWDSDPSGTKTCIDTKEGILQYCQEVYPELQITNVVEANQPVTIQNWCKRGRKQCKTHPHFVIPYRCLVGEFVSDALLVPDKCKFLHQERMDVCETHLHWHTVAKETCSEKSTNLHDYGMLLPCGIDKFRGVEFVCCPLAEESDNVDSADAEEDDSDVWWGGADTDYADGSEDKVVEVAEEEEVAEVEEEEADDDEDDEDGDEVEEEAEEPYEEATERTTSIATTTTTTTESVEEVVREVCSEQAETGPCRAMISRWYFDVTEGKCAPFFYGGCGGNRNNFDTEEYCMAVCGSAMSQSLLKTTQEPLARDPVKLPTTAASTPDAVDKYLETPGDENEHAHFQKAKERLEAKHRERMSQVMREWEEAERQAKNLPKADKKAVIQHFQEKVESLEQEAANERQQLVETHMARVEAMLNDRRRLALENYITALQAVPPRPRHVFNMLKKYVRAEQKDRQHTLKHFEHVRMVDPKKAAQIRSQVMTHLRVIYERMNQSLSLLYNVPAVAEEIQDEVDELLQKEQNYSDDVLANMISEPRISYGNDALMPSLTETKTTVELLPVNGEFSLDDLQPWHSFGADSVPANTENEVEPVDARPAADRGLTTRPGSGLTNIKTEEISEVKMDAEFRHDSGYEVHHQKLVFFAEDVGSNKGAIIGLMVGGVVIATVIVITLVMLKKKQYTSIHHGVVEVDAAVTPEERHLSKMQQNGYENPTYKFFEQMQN

[3] = Intestinal drug absorption was estimated in vitro using human colon adenocarcinoma (Caco-2) cell monolayers; format: ADME
Method in brief: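 Caco-2 monolayers on polycarbonate Transwell inserts, 2 h at 37 °C. Apical and basolateral solutions analysed by LC-MS/MS (SRM). Papp = Cb·Vb/(C0·A·t).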

[4] = target: T2, Amyloid-beta precursor protein; experiment: Concentration required to inhibit A beta 40 peptide; method in brief: as §2
Target sequence in this assay (P05067 whole entry): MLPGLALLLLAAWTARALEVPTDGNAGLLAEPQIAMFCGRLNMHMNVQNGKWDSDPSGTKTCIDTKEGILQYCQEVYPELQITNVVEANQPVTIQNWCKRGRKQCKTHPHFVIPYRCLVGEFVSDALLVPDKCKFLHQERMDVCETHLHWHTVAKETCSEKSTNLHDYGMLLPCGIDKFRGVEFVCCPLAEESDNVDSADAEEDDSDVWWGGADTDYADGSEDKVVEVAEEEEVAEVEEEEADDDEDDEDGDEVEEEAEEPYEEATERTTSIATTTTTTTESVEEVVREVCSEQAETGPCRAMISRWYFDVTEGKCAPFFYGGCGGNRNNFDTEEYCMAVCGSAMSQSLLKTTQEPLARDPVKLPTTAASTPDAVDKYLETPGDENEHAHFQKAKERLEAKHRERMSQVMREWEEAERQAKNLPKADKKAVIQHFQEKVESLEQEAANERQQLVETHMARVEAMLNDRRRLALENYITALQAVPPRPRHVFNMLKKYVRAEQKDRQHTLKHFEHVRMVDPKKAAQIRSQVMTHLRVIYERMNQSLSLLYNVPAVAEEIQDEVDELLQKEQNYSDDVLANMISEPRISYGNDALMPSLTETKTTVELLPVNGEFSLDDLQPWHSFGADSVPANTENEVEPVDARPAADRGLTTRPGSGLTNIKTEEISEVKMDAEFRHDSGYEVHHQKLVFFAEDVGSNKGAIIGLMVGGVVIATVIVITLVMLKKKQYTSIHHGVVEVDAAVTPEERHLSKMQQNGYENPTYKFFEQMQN

[5] = target: T3, Prostaglandin G/H synthase 1 (Rattus norvegicus) (UniProt Q63921); experiment: Percent inhibition against cyclooxygenase-1 at 100 uM in rat blood
T3 sequence (whole entry): T1 sequence (Q63921 whole entry)
Method in brief: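 Fresh rat whole blood preincubated 1 h at 37 °C with compound (100 μM) or DMSO (0.3% final). Stimulated 30 min with A23187 calcium ionophore; plasma thromboxane B2 measured by radioimmunoassay.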

[6] = target: T2, Amyloid-beta precursor protein; details: at 100 µM
Target sequence in this assay (P05067 whole entry): as above

[7] = In vivo steady state metabolic clearance of the compound; details: rat
[8] = Concentration ratio in cerebrospinal fluid and plasma; below lower limit of quantitation; details: rat
Cytochrome P450 2C9 = Cytochrome P450 2C9 (Homo sapiens, UniProt P11712); experiment: Interaction with human cytochrome P450 isoform 2C9 expressed in baculovirus-insect cells; format: ADME; method in brief: as §1
Chain of Cytochrome P450 2C9 (P11712 whole entry, canonical isoform): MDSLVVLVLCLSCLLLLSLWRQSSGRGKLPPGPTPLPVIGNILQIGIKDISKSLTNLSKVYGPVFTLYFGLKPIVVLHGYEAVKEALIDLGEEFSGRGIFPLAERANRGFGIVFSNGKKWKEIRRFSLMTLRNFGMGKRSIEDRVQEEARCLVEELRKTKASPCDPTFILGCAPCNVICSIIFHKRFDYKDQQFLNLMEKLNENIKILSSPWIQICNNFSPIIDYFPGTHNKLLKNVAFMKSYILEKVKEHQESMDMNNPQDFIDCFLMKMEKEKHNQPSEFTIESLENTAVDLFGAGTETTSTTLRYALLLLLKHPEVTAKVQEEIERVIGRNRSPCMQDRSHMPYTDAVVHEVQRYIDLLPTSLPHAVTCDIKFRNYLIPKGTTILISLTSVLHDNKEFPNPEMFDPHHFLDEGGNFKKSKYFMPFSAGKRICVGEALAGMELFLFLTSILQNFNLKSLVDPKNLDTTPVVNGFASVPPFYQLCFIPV

[9] = Concentration ratio in cerebrospinal fluid and plasma; details: rat
[10] = target: T2, Amyloid-beta precursor protein; experiment: Concentration required to inhibit A beta 40 peptide at 100 uM; method in brief: as §2
Target sequence in this assay (P05067 whole entry): as the sequence (P05067 whole entry) above

[11] = target: T2, Amyloid-beta precursor protein; experiment: Concentration required to inhibit A beta 40 peptide 100 uM; method in brief: as §2
Target sequence in this assay (P05067 whole entry): as above

[12] = target: T2, Amyloid-beta precursor protein; experiment: Concentration required to inhibit A beta 40 peptide 100 um
Target sequence in this assay (P05067 whole entry): as above

CYP1A2 = target: T4, CYP1A2 (Homo sapiens, UniProt P05177); experiment: Interaction with human cytochrome P450 isoform 1A2 expressed in baculovirus-insect cells at 100 uM; format: ADME; method in brief: as §1
T4 sequence (P05177 whole entry): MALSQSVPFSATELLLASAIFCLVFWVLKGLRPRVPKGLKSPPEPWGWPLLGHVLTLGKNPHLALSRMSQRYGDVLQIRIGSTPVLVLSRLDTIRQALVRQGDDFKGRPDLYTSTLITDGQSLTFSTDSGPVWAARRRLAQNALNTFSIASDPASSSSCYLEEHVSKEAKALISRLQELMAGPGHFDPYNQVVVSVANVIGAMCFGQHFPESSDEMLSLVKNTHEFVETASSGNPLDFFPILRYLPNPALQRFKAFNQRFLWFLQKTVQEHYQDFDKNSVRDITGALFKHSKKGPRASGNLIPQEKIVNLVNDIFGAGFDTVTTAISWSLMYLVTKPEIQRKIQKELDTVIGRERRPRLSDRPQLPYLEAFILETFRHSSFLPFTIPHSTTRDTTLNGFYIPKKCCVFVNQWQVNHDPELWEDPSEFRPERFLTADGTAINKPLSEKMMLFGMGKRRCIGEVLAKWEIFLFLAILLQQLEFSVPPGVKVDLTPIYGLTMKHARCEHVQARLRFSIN

CYP2D6 = CYP2D6 (Homo sapiens, UniProt P10635); experiment: Interaction with human cytochrome P450 isoform 2D6 expressed in baculovirus-insect cells at 100 uM; format: ADME; method in brief: as §1
Chain of CYP2D6 (P10635 whole entry, canonical isoform): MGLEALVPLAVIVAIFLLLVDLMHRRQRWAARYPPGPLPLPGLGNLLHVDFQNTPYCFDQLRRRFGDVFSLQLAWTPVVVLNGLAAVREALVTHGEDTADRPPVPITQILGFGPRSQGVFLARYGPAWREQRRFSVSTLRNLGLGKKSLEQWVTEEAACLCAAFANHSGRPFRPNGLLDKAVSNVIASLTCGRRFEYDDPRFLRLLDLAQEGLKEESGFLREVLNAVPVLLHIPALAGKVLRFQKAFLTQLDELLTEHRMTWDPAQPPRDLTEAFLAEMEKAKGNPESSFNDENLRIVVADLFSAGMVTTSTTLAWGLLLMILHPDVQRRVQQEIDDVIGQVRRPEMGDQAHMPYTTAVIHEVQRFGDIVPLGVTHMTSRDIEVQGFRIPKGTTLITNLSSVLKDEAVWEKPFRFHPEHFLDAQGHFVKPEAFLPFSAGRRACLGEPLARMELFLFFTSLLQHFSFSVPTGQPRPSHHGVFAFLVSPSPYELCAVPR

CYP2C9 = CYP2C9 (Homo sapiens, UniProt P11712); experiment: Interaction with human cytochrome P450 isoform 2C9 expressed in baculovirus-insect cells at 100 uM; format: ADME; method in brief: as §1
Chain of CYP2C9 (P11712 whole entry, canonical isoform): as the sequence (P11712 whole entry, canonical isoform) above

CYP3A4 = CYP3A4 (Homo sapiens, UniProt P08684); experiment: Interaction with human cytochrome P450 isoform 3A4 expressed in baculovirus-insect cells at 100 uM; format: ADME; method in brief: as §1
Chain of CYP3A4 (P08684 whole entry, canonical isoform): as the sequence (P08684 whole entry, canonical isoform) above

CYP2C19 = CYP2C19 (Homo sapiens, UniProt P33261); experiment: Interaction with human cytochrome P450 isoform 2C19 expressed in baculovirus-insect cells at 100 uM; format: ADME; method in brief: as §1
Chain of CYP2C19 (P33261 whole entry, canonical isoform): as the sequence (P33261 whole entry, canonical isoform) above

Which IC50 [1] does the source give for `C[C@H](C(=O)O)c1ccc(-c2ccccc2)c(F)c1` [ESFLURBIPROFEN] here?
The IC50 was 0.03 µM.

Which IC50 (Cytochrome P450 3A4) does the source give for `O=C(O)C1(c2ccc(-c3ccc(-c4ccc(O)cc4)c(F)c3)c(F)c2)CC1` here?
Its IC50 is 58 µM.

And the IC50 (Cytochrome P450 2C19)?
The IC50 was 74 µM.

And the IC50 [2]?
The IC50 was 33.6 µM.

What about the Papp [3] of the same compound?
Its Papp is greater than 5 ×10⁻⁶ cm/s.

And the IC50 [4]?
Its IC50 is 111 µM.

What about the inhibition [5] of the same compound?
Its inhibition is less than 1%.

What about the inhibition [6] of the same compound?
Its inhibition is 80%.

What about the Clearance [7] of the same compound?
Its Clearance is 109 mL/h.

What about the Ratio [8] of the same compound?
The Ratio was “Below LLOQ”.

With `CC(C(=O)O)c1ccc(-c2ccncc2)c(F)c1` (stereo not given) as the compound, how does the inhibition [6] read?
Its inhibition is 11%.

With `O=C(O)C1(c2ccc(-c3ccccc3)c(F)c2)CC1` as the compound, how does the IC50 (Cytochrome P450 2C9) read?
Its IC50 is 83 µM.

What about the Papp [3] of the same compound?
The Papp was greater than 5 ×10⁻⁶ cm/s.

What about the inhibition [5] of the same compound?
The inhibition was 26%.

What about the inhibition [6] of the same compound?
Its inhibition is 40%.

What about the Ratio [9] of the same compound?
The Ratio was 2.3%.

And the Clearance [7]?
The Clearance was 9.8 mL/h.

For `COC(=O)C(C)c1ccc(-c2cc(Cl)cc(Cl)c2)c(F)c1` (stereo not given), which inhibition [10] is on record?
Its inhibition is 45%.

What does the source list for `CC(C(N)=O)c1ccc(-c2cc(Cl)cc(Cl)c2)c(F)c1` (stereo not given)?
IC50 [2]: 64 µM; IC50 [11]: 12 µM; inhibition [6]: 70%; Ratio [9]: 19%; Clearance [7]: 193 mL/h

Which results are given for `C[C@@H](C(=O)O)c1ccc(-c2ccccc2)c(F)c1` [TARENFLURBIL]?
IC50 [2]: 280 µM; IC50 [1]: 44 µM

With `CC(C(=O)O)c1ccc(-c2ccsc2)c(F)c1` (stereo not given) as the compound, how does the inhibition [6] read?
Its inhibition is 40%.

Which inhibition [6] does the source give for `CC(C(=O)O)c1ccc(-c2ccccc2C(F)(F)F)c(F)c1` (stereo not given) here?
The inhibition was 25%.

What does the source list for `CC(C)(C(=O)O)c1ccc(-c2ccc(C3CCCCC3)cc2)c(F)c1`?
IC50 (Cytochrome P450 2C9): 28 µM; IC50 (Cytochrome P450 3A4): 59 µM; inhibition [12]: 47%; inhibition [5]: 12%; inhibition [6]: 77%

Which results are given for `O=C(O)C1(c2ccc(-c3csc4ccccc34)c(F)c2)CC1`?
IC50 (Cytochrome P450 2C9): 19 µM; IC50 [2]: 96.3 µM; Papp [3]: > 5 ×10⁻⁶ cm/s; inhibition [5]: < 1%; inhibition [6]: 49%; Ratio [9]: 2.6%; Clearance [7]: 113.6 mL/h

For `CC(C(=O)NS(C)(=O)=O)c1ccc(-c2ccc(C(F)(F)F)cc2)c(F)c1` (stereo not given), which inhibition at 100 µM (CYP1A2) is on record?
Its inhibition at 100 µM is greater than 50%.

What about the inhibition at 100 µM (CYP2D6) of the same compound?
The inhibition at 100 µM was greater than 50%.

And the inhibition at 100 µM (CYP2C9)?
Its inhibition at 100 µM is greater than 50%.

What about the inhibition at 100 µM (CYP3A4) of the same compound?
The inhibition at 100 µM was greater than 50%.

What about the inhibition at 100 µM (CYP2C19) of the same compound?
The inhibition at 100 µM was greater than 50%.

What about the inhibition [6] of the same compound?
The inhibition was 34%.

And the Ratio [9]?
The Ratio was 1.7%.

What about the Clearance [7] of the same compound?
Its Clearance is 3.1 mL/h.

Which inhibition [6] does the source give for `CC(C(=O)O)c1ccc(-c2ccc(O)cc2)c(F)c1` (stereo not given) here?
The inhibition was 27%.

For `CC(C(=O)O)c1ccc(-c2cccc(Cl)c2)c(F)c1` (stereo not given), which inhibition [6] is on record?
The inhibition was 58%.

With `Cc1ccc(-c2ccc(C(C)C(=O)O)cc2F)cc1` (stereo not given) as the compound, how does the inhibition [6] read?
The inhibition was 44%.

Which inhibition [6] does the source give for `CC(C(=O)O)c1ccc(-c2ccc(C(F)(F)F)cc2)cc1` (stereo not given) here?
The inhibition was 2%.

Which results are given for `CC(C(=O)O)c1ccc(-c2ccc(-c3ccc(O)cc3)cc2)c(F)c1` (stereo not given)?
IC50 (Cytochrome P450 2C9): 4.7 µM; IC50 (Cytochrome P450 3A4): 74 µM; IC50 (Cytochrome P450 2C19): 58 µM; IC50 [2]: 35 µM; Papp [3]: > 5 ×10⁻⁶ cm/s; inhibition [5]: 17%; inhibition [6]: 75%; Ratio [9]: 1.1%; Clearance [7]: 85 mL/h
